We go through 1 compound from ChEMBL document CHEMBL4376838, “Discovery of Novel Celastrol Derivatives as Hsp90-Cdc37 Interaction Disruptors with Antitumor Activity” (J Med Chem, 2019).

Each structure is given as a SMILES string. Activity calls are given as the source filed them. The calls are words filed in the database; no cut-off is given here.

This assay has as its target Heat shock protein HSP 90-alpha (Homo sapiens) (UniProt P07900). As to the kind of experiment: Binding affinity to full length Hsp90alpha (unknown origin) assessed as reduction in absorption at 440 nm reaching equilibrium within 5 mins at 100 uM by UV absorption analysis. The note with it: in the assay text read “within 15 mins” for “within 5 mins”. The procedure, abridged: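 Compound (100 μM) mixed with GSH (100 μM), Cdc37 (1.5 μM) or Hsp90 (1.5 μM) in PBS containing 1% DMSO, incubated at 37 °C for 0, 5, 15 and 30 min. UV spectra scanned 200-500 nm, with absorbance at 440 nm compared against the 0 min value (A/A0). Mean ± SD, n = 3.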

As for `CC1=C(O)C(=O)C=C2C1=CC=C1[C@@]2(C)CC[C@@]2(C)[C@@H]3C[C@](C)(C(=O)OCCCOC(=O)/C=C(\C#N)c4ccc(F)cc4)CC[C@]3(C)CC[C@]12C`, the result was Active.
